Marks after values point to notes of the source that are not given here.
Assays:
[1] = test system: advanced or metastatic solid tumours; assay: Antitumour activity per RECIST v1.1; type: in vivo, human
Summary of the method: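 Part 1a monotherapy dose escalation used a standard 3+3 design, with 8 dose levels from 50 mg to 1000 mg. The test compound was given orally twice daily as tablet or capsule on days 1–28 of 28-day cycles. BOR, ORR and PFS followed RECIST v1.1, with confirmed responses unless stated otherwise. Response-evaluable patients had ≥1 dose, a baseline scan and ≥1 postbaseline scan, or qualifying discontinuation.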

syngeneic mouse models = conditions: multiple syngeneic mouse models; cited from earlier work
urea cycle = assay: Urea cycle inhibition monitored via orotic acid levels; type: in vivo, human
[2] = test system: patients with advanced or metastatic solid tumours; assay: Safety: treatment-emergent adverse events; type: in vivo, human
Summary of the method: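 Safety covered monotherapy Parts 1a/2, with oral tablet or capsule dosing twice daily on days 1–28 of 28-day cycles. TEAEs were graded by CTCAE v4.03, which counts malignant progression as an AE. Laboratory values, vital signs and physical examinations were also monitored. The safety population was all patients receiving ≥1 dose. DLTs were defined as grade 3–4 toxicities, urea cycle inhibition, or AUC0–12h >100 µg.h/mL.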

[3] = monotherapy dose escalation Part 1a total (n=25)
[4] = monotherapy dose escalation Part 1a total (n=30)
[5] = monotherapy dose expansion Part 2 total (n=73)
[6] = monotherapy dose expansion Part 2 total (n=77)

SMILES: C[C@H](N)C(=O)N1C[C@H](CCCB(O)O)[C@](N)(C(=O)O)C1 [INCB001158]
- confirmed partial response ([1]; monotherapy 100 mg two times per day, Part 2 (n=73), one patient, urothelial cancer): 1.4%
- objective response ([1]; monotherapy dose escalation Part 1a (n=25)): No patient in the monotherapy cohort had an objective response
- BOR of stable disease ([1]; monotherapy dose escalation Part 1a (n=25), five patients): 20.0%
- BOR: CR [1, 3]: 0 n (%)
- BOR: NE [1, 3]: 1 (4.0) n (%)
- BOR: PD [1, 3]: 19 (76.0) n (%)
- BOR: PR [1, 3]: 0 n (%)
- BOR: SD [1, 3]: 5 (20.0) n (%)
- ORR [1, 3]: 0 (0 to 13.7) n (%) (95% CI)
- PFS events [1, 4]: 21 (70.0) n (%)
- PFS, median (95% CI) [1, 4]: 1.8 (1.8 to 1.9) mo
- BOR: CR [1, 5]: 0 n (%)
- BOR: Missing [1, 5]: 10 (13.7) n (%)
- BOR: NE [1, 5]: 3 (4.1) n (%)
- BOR: PD [1, 5]: 37 (50.7) n (%)
- BOR: SD [1, 5]: 22 (30.1) n (%)
- ORR [1, 5]: 1 (1.4) (0 to 7.4) n (%) (95% CI)
- BOR: PR ([1]; monotherapy dose expansion Part 2 total (n=73), well-differentiated urothelial cancer): 1 (1.4)† n (%)
- PFS events [1, 6]: 58 (75.3) n (%)
- PFS, median (95% CI) [1, 6]: 1.9 (1.8 to 2.1) mo
- tumour growth (syngeneic mouse models): reduced tumour growth
- orotic acid levels (urea cycle; 150 mg two times per day, highest dose level tested, no symptomatic nor clinically significant urea cycle inhibition): apparent increase in orotic acid levels
- patients with urinary orotic acid levels >10× the upper limit of normal (urea cycle; monotherapy, all asymptomatic): four
- TEAEs leading to dose reduction ([2]; monotherapy): no TEAE led to dose reduction
- recommended phase 2 dose (RP2D) ([2]; monotherapy): 100 mg two times per day
- serious TEAE abdominal pain ([2]; monotherapy): 5.6%
- serious TEAE back pain ([2]; monotherapy): 2.8%
- serious TEAE cellulitis ([2]; monotherapy): 2.8%
- serious TEAE malignant neoplasm progression ([2]; monotherapy): 4.7%
- serious TEAE small-intestinal obstruction ([2]; monotherapy): 2.8%
- ALT increased, any-grade TEAE ([2]; monotherapy 50 mg bid (n=8)): 0 n (%)
- AST increased, any-grade TEAE ([2]; monotherapy 50 mg bid (n=8)): 1 (12.5) n (%)
- Abdominal pain, any-grade TEAE ([2]; monotherapy 50 mg bid (n=8)): 2 (25.0) n (%)
- Abdominal pain, grade ≥3 TEAE ([2]; monotherapy 50 mg bid (n=8)): 1 (12.5) n (%)
- Anaemia, any-grade TEAE ([2]; monotherapy 50 mg bid (n=8)): 3 (37.5) n (%)
- Anaemia, grade ≥3 TEAE ([2]; monotherapy 50 mg bid (n=8)): 1 (12.5) n (%)
- Any TEAE ([2]; monotherapy 50 mg bid (n=8)): 7 (87.5) n (%)
- Any grade ≥3 TEAE ([2]; monotherapy 50 mg bid (n=8)): 6 (75.0) n (%)
- Any irTEAE ([2]; monotherapy 50 mg bid (n=8)): 0 n (%)
- Colitis, irTEAE ([2]; monotherapy 50 mg bid (n=8)): 0 n (%)
- Constipation, any-grade TEAE ([2]; monotherapy 50 mg bid (n=8)): 2 (25.0) n (%)
- Decreased appetite, any-grade TEAE ([2]; monotherapy 50 mg bid (n=8)): 0 n (%)
- Diarrhoea, any-grade TEAE ([2]; monotherapy 50 mg bid (n=8)): 0 n (%)
- Fatigue, any-grade TEAE ([2]; monotherapy 50 mg bid (n=8)): 1 (12.5) n (%)
- Fatigue, grade ≥3 TEAE ([2]; monotherapy 50 mg bid (n=8)): 0 n (%)
- Hypoalbuminaemia, any-grade TEAE ([2]; monotherapy 50 mg bid (n=8)): 0 n (%)
- Hyponatraemia, any-grade TEAE ([2]; monotherapy 50 mg bid (n=8)): 0 n (%)
- Hyponatraemia, grade ≥3 TEAE ([2]; monotherapy 50 mg bid (n=8)): 0 n (%)
- Malignant neoplasm progression, grade ≥3 TEAE ([2]; monotherapy 50 mg bid (n=8)): 0 n (%)
- Nausea, any-grade TEAE ([2]; monotherapy 50 mg bid (n=8)): 2 (25.0) n (%)
- Oedema peripheral, any-grade TEAE ([2]; monotherapy 50 mg bid (n=8)): 2 (25.0) n (%)
- Vomiting, any-grade TEAE ([2]; monotherapy 50 mg bid (n=8)): 2 (25.0) n (%)
- ALT increased, any-grade TEAE ([2]; monotherapy 75 mg bid (n=7)): 0 n (%)
- AST increased, any-grade TEAE ([2]; monotherapy 75 mg bid (n=7)): 0 n (%)
- Abdominal pain, any-grade TEAE ([2]; monotherapy 75 mg bid (n=7)): 0 n (%)
- Abdominal pain, grade ≥3 TEAE ([2]; monotherapy 75 mg bid (n=7)): 0 n (%)
- Anaemia, any-grade TEAE ([2]; monotherapy 75 mg bid (n=7)): 3 (42.9) n (%)
- Anaemia, grade ≥3 TEAE ([2]; monotherapy 75 mg bid (n=7)): 1 (14.3) n (%)
- Any TEAE ([2]; monotherapy 75 mg bid (n=7)): 7 (100.0) n (%)
- Any grade ≥3 TEAE ([2]; monotherapy 75 mg bid (n=7)): 2 (28.6) n (%)
- Any irTEAE ([2]; monotherapy 75 mg bid (n=7)): 0 n (%)
- Colitis, irTEAE ([2]; monotherapy 75 mg bid (n=7)): 0 n (%)
- Constipation, any-grade TEAE ([2]; monotherapy 75 mg bid (n=7)): 1 (14.3) n (%)
- Decreased appetite, any-grade TEAE ([2]; monotherapy 75 mg bid (n=7)): 2 (28.6) n (%)
- Diarrhoea, any-grade TEAE ([2]; monotherapy 75 mg bid (n=7)): 0 n (%)
- Fatigue, any-grade TEAE ([2]; monotherapy 75 mg bid (n=7)): 3 (42.9) n (%)
- Fatigue, grade ≥3 TEAE ([2]; monotherapy 75 mg bid (n=7)): 0 n (%)
- Hypoalbuminaemia, any-grade TEAE ([2]; monotherapy 75 mg bid (n=7)): 0 n (%)
- Hyponatraemia, any-grade TEAE ([2]; monotherapy 75 mg bid (n=7)): 1 (14.3) n (%)
- Hyponatraemia, grade ≥3 TEAE ([2]; monotherapy 75 mg bid (n=7)): 0 n (%)
- Malignant neoplasm progression, grade ≥3 TEAE ([2]; monotherapy 75 mg bid (n=7)): 0 n (%)
- Nausea, any-grade TEAE ([2]; monotherapy 75 mg bid (n=7)): 3 (42.9) n (%)
- Oedema peripheral, any-grade TEAE ([2]; monotherapy 75 mg bid (n=7)): 0 n (%)
- Vomiting, any-grade TEAE ([2]; monotherapy 75 mg bid (n=7)): 3 (42.9) n (%)
- ALT increased, any-grade TEAE ([2]; monotherapy 100 mg bid (n=85)): 4 (4.7) n (%)
- AST increased, any-grade TEAE ([2]; monotherapy 100 mg bid (n=85)): 8 (9.4) n (%)
- Abdominal pain, any-grade TEAE ([2]; monotherapy 100 mg bid (n=85)): 15 (17.6) n (%)
- Abdominal pain, grade ≥3 TEAE ([2]; monotherapy 100 mg bid (n=85)): 5 (5.9) n (%)
- Anaemia, any-grade TEAE ([2]; monotherapy 100 mg bid (n=85)): 11 (12.9) n (%)
- Anaemia, grade ≥3 TEAE ([2]; monotherapy 100 mg bid (n=85)): 4 (4.7) n (%)
- Any TEAE ([2]; monotherapy 100 mg bid (n=85)): 81 (95.3) n (%)

From paper PMC11235002 (BMJ Oncology, 2024)
